Test results reported in ChEMBL document CHEMBL3526127, “Absorption, elimination, and metabolism of CS-1036, a novel α-amylase inhibitor in rats and monkeys, and the relationship between gastrointestinal distribution and suppression of glucose absorption” (Drug Metab Dispos, 2013).
Values belong to the compound of their own block, whether it stands above or below them.

Key:
[1] = AUClast in cynomolgus monkey at 10 mg/kg, po administered as single dose by LC-MS/MS method; format: ADME, organism-based, Macaca fascicularis; design: time 0 - last, dose 10 mg/kg, route oral; conditions: plasma
How it was run: (§1)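 Fasted male F344 rats (146–185 g) or male cynomolgus monkeys (3.48–4.29 kg), n = 4 per dose, given single iv or oral dose of 0.3, 1.0, 3.0 or 10.0 mg/kg; monkeys dosed with 2-week washouts. Blood sampled to 48 h; plasma stored frozen. LC-MS/MS with deuterated internal standard. Noncompartmental analysis: AUClast by trapezoidal rule; AUC0–inf = AUClast + Ctz/terminal rate constant; mean ± S.D.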

[2] = Oral bioavailability in F344 rat at 3 mg/kg administered as single dose by LC-MS/MS method; format: ADME, organism-based; conditions: in vivo
How it was run: (§2)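 Male F344 rats (146–185 g) and male cynomolgus monkeys (3.48–4.29 kg), n = 4 each, fasted overnight, received single iv or oral doses of 0.3, 1.0, 3.0 or 10.0 mg/kg. Monkeys had 2-week washouts between doses. Plasma was sampled to 48 h and assayed by LC-MS/MS with deuterated internal standard. Noncompartmental analysis: tmax observed; t1/2 by regression on ≥3 terminal log points; Vss = dose·AUMC/(AUC0–inf)²; Foral = oral/iv AUC0–inf at the same dose.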

[3] = Oral bioavailability in cynomolgus monkey at 10 mg/kg administered as single dose by LC-MS/MS method; format: ADME, organism-based, Macaca fascicularis; conditions: in vivo; how it was run: as §2
[4] = AUClast in F344 rat at 1 mg/kg, iv administered as single dose by LC-MS/MS method; format: ADME, organism-based; design: time 0 - last, dose 1 mg/kg, route intravenous; conditions: plasma; how it was run: as §1
[5] = Cmax in F344 rat at 10 mg/kg, po administered as single dose by LC-MS/MS method; format: ADME, organism-based; design: dose 10 mg/kg, route oral; conditions: in vivo
[6] = AUC (0 to infinity) in cynomolgus monkey at 3 mg/kg, iv administered as single dose by LC-MS/MS method; format: ADME, organism-based, Macaca fascicularis; design: time infinity, dose 3 mg/kg, route intravenous; conditions: plasma; how it was run: as §1
[7] = Clearance in F344 rat at 3 mg/kg, iv administered as single dose by LC-MS/MS method; format: ADME, organism-based; design: dose 3 mg/kg, route intravenous; conditions: in vivo
How it was run: (§3)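 Fasted male F344 rats (146–185 g) and male cynomolgus monkeys (3.48–4.29 kg), n = 4 each, received a single iv dose; monkeys had 2-week washouts between doses. Blood was sampled up to 48 h and plasma stored at […]. Plasma parent was quantified by LC-MS/MS with a deuterated internal standard. CL = dose/AUC0–inf by noncompartmental analysis; mean ± S.D.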

[8] = Clearance in F344 rat at 10 mg/kg, iv administered as single dose by LC-MS/MS method; format: ADME, organism-based; design: dose 10 mg/kg, route intravenous; conditions: in vivo; how it was run: as §3
[9] = Clearance in cynomolgus monkey at 10 mg/kg, iv administered as single dose by LC-MS/MS method; format: ADME, organism-based, Macaca fascicularis; design: dose 10 mg/kg, route intravenous; conditions: in vivo; how it was run: as §3
[10] = Tmax in F344 rat at 3 mg/kg, po administered as single dose by LC-MS/MS method; format: ADME, organism-based; design: dose 3 mg/kg, route oral; conditions: in vivo; how it was run: as §2
[11] = AUC (0 to infinity) in cynomolgus monkey at 1 mg/kg, po administered as single dose by LC-MS/MS method; format: ADME, organism-based, Macaca fascicularis; design: dose 1 mg/kg, route oral, time infinity; conditions: plasma; how it was run: as §1
[12] = AUClast in cynomolgus monkey at 3 mg/kg, po administered as single dose by LC-MS/MS method; format: ADME, organism-based, Macaca fascicularis; design: time 0 - last, dose 3 mg/kg, route oral; conditions: plasma; how it was run: as §1
[13] = AUClast in F344 rat at 0.3 mg/kg, po administered as single dose by LC-MS/MS method; format: ADME, organism-based; design: time 0 - last, dose 0.3 mg/kg, route oral; conditions: plasma; how it was run: as §1
[14] = Half life in F344 rat at 1 mg/kg, po administered as single dose by LC-MS/MS method; format: ADME, organism-based; design: dose 1 mg/kg, route oral; conditions: in vivo
[15] = Drug excretion in F344 rat urine at 1 mg/kg, iv administered as single dose after 0 to 48 hrs by scintillation counting method; format: ADME, organism-based; design: dose 1 mg/kg, route intravenous; conditions: in vivo
How it was run: (§4)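 Fasted F344 rats (152–156 g iv via tail vein; 154–159 g oral; n = 4) received [14C]-labelled drug at 1 mg/kg (41.9 µCi/kg). Animals were kept in metabolic cages; urine and feces were collected to 168 h, and expired CO2 was trapped in 2-aminoethanol/2-methoxyethanol (1:1) to 48 h. Samples were counted by liquid scintillation (feces homogenized). Results are % of dose, mean ± S.D.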

Rattus norvegicus = test: Total drug excretion in F344 rat at 1 mg/kg, iv administered as single dose after 0 to 168 hrs by scintillation counting method; format: ADME, organism-based; design: dose 1 mg/kg, route intravenous; conditions: in vivo
How it was run: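 Fasted F344 rats (n = 4) received [14C]-labelled drug at 1 mg/kg (41.9 µCi/kg), iv via tail vein or oral. They were housed in metabolic cages. Urine and feces were collected to 168 h, and expired CO2 was trapped in 2-aminoethanol/2-methoxyethanol to 48 h. Radioactivity was counted by liquid scintillation, feces after homogenization. Results are % of dose.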

[16] = Drug excretion in F344 rat urine at 1 mg/kg, po administered as single dose after 0 to 48 hrs by scintillation counting method; format: ADME, organism-based; design: dose 1 mg/kg, route oral; conditions: in vivo; how it was run: as §4
[17] = Drug excretion in F344 rat expired air at 1 mg/kg, po administered as single dose after 0 to 48 hrs by scintillation counting method; format: ADME, organism-based; design: dose 1 mg/kg, route oral; conditions: in vivo; how it was run: as §4
[18] = Drug excretion in F344 rat feces at 1 mg/kg, po administered as single dose after 0 to 168 hrs by scintillation counting method; format: ADME, organism-based; design: dose 1 mg/kg, route oral; conditions: in vivo; how it was run: as §4
Ileum = test: Drug distribution in F344 rat ileum at 1 mg/kg, po administered as single dose after 2 hrs by scintillation counting method; format: ADME, organism-based; design: dose 1 mg/kg, route oral; conditions: in vivo
How it was run: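 [14C]-labelled drug (1 mg/kg, 42.4 µCi/kg) was given orally to fasted F344 rats (148–168 g, n = 3). Contents of stomach, duodenum+jejunum, ileum and cecum were washed out with water at 0.5–8 h, homogenized, solubilized and counted by liquid scintillation. Results are % of dose, mean ± S.D.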

[19] = Ratio of drug level in blood to plasma in cynomolgus monkey after 5 mins; format: ADME, Macaca fascicularis
[20] = Drug metabolism in monkey liver S9 fractions at 0.42 uCi/ml assessed as metabolite formation in presence of NADPH after 1 hr at 37 degC by LC-MS/MS method; format: ADME, subcellular, Macaca mulatta, Liver S9 fraction; conditions: rhesus monkey, s9, 1 h
[21] = Drug metabolism in human intestinal S9 fractions at 0.42 uCi/ml assessed as metabolite formation in presence of NADPH after 1 hr at 37 degC by LC-MS/MS method; format: ADME, Intestine; conditions: s9, 1 h
Plasma = test: Drug metabolism in po dosed F344 rat plasma by LC-MS/MS method; format: ADME, organism-based; conditions: in vivo
[22] = Drug excretion in cynomolgus monkey urine at 3 mg/kg, iv administered as single dose after 0 to 336 hrs by scintillation counting method; format: ADME, organism-based, Macaca fascicularis; design: dose 3 mg/kg, route intravenous; conditions: in vivo
Cynomolgus monkey = test: Drug excretion in cynomolgus monkey assessed as drug level found during cage washing at 3 mg/kg, po administered as single dose after 0 to 48 hrs by scintillation counting method; format: ADME, organism-based, Macaca fascicularis; design: dose 3 mg/kg, route oral; conditions: in vivo
How it was run: (§5)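 Fasted cynomolgus monkeys (n = 4) received [14C]-labelled drug at 3 mg/kg, iv via saphenous vein (191 µCi/kg) or orally by stomach catheter (156.5 µCi/kg). Urine, feces and water cage-wash were collected to 336 h. Samples were counted by liquid scintillation; feces were homogenized in 4-fold water. Results are % of dose, mean ± S.D.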

[23] = Drug excretion in cynomolgus monkey feces at 3 mg/kg, po administered as single dose after 0 to 336 hrs by scintillation counting method; format: ADME, organism-based, Macaca fascicularis; design: dose 3 mg/kg, route oral; conditions: in vivo; how it was run: as §5
[24] = Drug excretion in cynomolgus monkey feces at 3 mg/kg, po administered as single dose after 48 hrs by scintillation counting method; conditions: in vivo

AUC(0-t) [1]: 869 ng·h/mL
bioavailability [2]: 1.73%
bioavailability [3]: 1.2%
AUC(0-t) [4]: 4920 ng·h/mL
Cmax [5]: 285 ng/mL
AUC(0-inf) [6]: 18200 ng·h/mL
clearance [7]: 2.67 mL/min/kg
clearance [8]: 3.16 mL/min/kg
clearance [9]: 2.25 mL/min/kg
Tmax [10]: 0.375 h
AUC(0-inf) [11]: 57.9 ng·h/mL
AUC(0-t) [12]: 186 ng·h/mL
AUC(0-t) [13]: 42.1 ng·h/mL
half-life [14]: 1.81 h
Structure (SMILES): C[C@H]1O[C@@H](O[C@H]2[C@H](O)[C@@H](O)[C@@H](O[C@H]3[C@H](O)CN[C@@H]3CO)O[C@@H]2CO)[C@H](O)[C@@H](O)[C@@H]1O

Drug excretion [15]: 70.49%
Drug excretion (Rattus norvegicus): 95.85%
Drug excretion [16]: 13.34%
Drug excretion [17]: 2.34%
Drug excretion [18]: 80.28%
Drug uptake (Ileum): 33.9%
blood plasma ratio at 5 min [19]: 0.595
Drug metabolism [20]: metabolite_not_detected
Drug metabolism [21]: metabolite_not_detected
Drug metabolism (Plasma): metabolite_not_detected
Drug excretion [22]: 81.13%
Drug excretion (Cynomolgus monkey): 0.76%
Drug excretion [23]: 88.13%
Drug excretion [24]: 48.7%
Structure (SMILES): C[C@H]1O[C@@H](O[C@H]2[C@H](O)[C@@H](O)[C@@H](O[14C@H]3[14C@H](O)[14CH2]N[14C@@H]3[14CH2]O)O[C@@H]2CO)[C@H](O)[C@@H](O)[C@@H]1O
